# Assays:
# Cytochrome P450 2D6 = Cytochrome P450 2D6 (Homo sapiens, UniProt P10635); test: Inhibition of Cytochrome P450 2D6; assay type: ADME
# Cytochrome P450 3A4 [1] = target: T1, Cytochrome P450 3A4 (Homo sapiens, UniProt P08684); test: Inhibition of Cytochrome P450 3A4 as BQ substrate; assay type: ADME
# Cytochrome P450 2C9 = Cytochrome P450 2C9 (Homo sapiens, UniProt P11712); test: Inhibition of Cytochrome P450 2C9; assay type: ADME
# [2] = Binding towards monkey plasma protein at 100 uM; assay type: ADME, cell-free; conditions: cercopithecidae
# Procedure, shortened: (§1)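 Test compound incubated at 10 or 100 μM with plasma from mouse, rat, monkey, dog and human. The filtrate was analysed, and binding was expressed as percent bound at each concentration.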
# [3] = Binding towards human plasma protein at 100 uM; assay type: ADME, cell-free; procedure, shortened: as §1
# Coagulation factor VII = target: T2, Coagulation factor VII (Homo sapiens, UniProt P08709); test: Inhibitory activity against coagulation factor VII
# T2 sequence (P08709 whole entry): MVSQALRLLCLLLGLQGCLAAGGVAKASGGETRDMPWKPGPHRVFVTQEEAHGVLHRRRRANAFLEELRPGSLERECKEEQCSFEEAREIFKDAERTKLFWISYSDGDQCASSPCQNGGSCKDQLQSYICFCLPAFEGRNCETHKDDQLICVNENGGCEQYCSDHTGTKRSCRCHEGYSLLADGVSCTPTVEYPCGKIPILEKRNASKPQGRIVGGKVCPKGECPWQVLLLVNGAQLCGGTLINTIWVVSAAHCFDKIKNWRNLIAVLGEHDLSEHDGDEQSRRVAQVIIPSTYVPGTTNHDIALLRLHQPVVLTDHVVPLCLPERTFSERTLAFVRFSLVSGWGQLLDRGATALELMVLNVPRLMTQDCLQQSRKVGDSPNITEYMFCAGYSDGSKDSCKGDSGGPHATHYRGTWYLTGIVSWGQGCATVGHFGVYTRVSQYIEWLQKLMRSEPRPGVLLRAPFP
# [4] = Binding towards human plasma protein at 10 uM; assay type: ADME, cell-free; procedure, shortened: as §1
# Serine protease 1 = Serine protease 1 (Homo sapiens, UniProt P07477); test: Inhibitory activity against trypsin
# Chain of Serine protease 1 (P07477 whole entry): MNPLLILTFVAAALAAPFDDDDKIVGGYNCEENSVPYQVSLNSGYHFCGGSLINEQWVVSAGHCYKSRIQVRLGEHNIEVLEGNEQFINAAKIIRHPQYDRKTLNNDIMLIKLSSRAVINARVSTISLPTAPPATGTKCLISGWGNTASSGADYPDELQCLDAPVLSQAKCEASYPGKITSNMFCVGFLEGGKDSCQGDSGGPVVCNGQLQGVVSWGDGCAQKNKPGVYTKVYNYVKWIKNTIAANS
# Canis familiaris [5] = species: Canis familiaris; test: Plasma protein binding towards dog plasma at 100 uM; assay type: ADME, Canis lupus familiaris; procedure, shortened: as §1
# Rattus norvegicus [6] = species: Rattus norvegicus; test: Binding towards rat plasma protein at 100 uM; assay type: ADME; procedure, shortened: as §1
# [7] = Binding towards monkey plasma protein at 10 uM; assay type: ADME, cell-free; conditions: cercopithecidae; procedure, shortened: as §1
# Mus musculus [8] = species: Mus musculus; test: Binding towards mouse plasma protein at 10 uM; assay type: ADME; procedure, shortened: as §1
# Coagulation factor X = Coagulation factor X (Homo sapiens, UniProt P00742); test: Inhibitory activity against Coagulation factor X
# Chain of Coagulation factor X (P00742 41-179 limits assumed): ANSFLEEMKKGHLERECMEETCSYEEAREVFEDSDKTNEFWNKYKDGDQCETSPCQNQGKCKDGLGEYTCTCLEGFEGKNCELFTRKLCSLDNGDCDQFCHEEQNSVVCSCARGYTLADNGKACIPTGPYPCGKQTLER
# Chain of Coagulation factor X (P00742 235-488 limits assumed): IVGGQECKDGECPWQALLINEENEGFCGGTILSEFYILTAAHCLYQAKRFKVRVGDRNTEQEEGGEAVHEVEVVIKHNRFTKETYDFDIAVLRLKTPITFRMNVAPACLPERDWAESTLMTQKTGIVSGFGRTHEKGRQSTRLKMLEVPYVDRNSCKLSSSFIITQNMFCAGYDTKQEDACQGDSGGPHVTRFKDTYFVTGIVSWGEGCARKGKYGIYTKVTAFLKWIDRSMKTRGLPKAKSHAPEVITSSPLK
# Prothrombin = Prothrombin (Homo sapiens, UniProt P00734); test: Inhibitory activity against thrombin
# Cathepsin B = Cathepsin B (Homo sapiens, UniProt P07858); test: Inhibitory activity against Cathepsin B
# Mus musculus [9] = species: Mus musculus; test: Binding towards mouse plasma protein at 100 uM; assay type: ADME; procedure, shortened: as §1
# [10] = The compound was tested for toxicity using human neuroblastoma SY5Y cells; assay type: cell-based
# Procedure, shortened: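 Cytotoxicity was assessed in cultured human neuroblastoma SY5Y cells, alongside rat cerebellar granule neurons.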
# Chymotrypsinogen A = Chymotrypsinogen A (Bos taurus, UniProt P00766); test: Inhibitory activity against Chymotrypsinogen
# Rattus norvegicus [11] = species: Rattus norvegicus; test: Binding towards rat plasma protein at 10 uM; assay type: ADME; procedure, shortened: as §1
# Cytochrome P450 3A4 [12] = target: T1, Cytochrome P450 3A4; test: Inhibition of Cytochrome P450 3A4 as BFC substrate; assay type: ADME
# Cytochrome P450 2C19 = Cytochrome P450 2C19 (Homo sapiens, UniProt P33261); test: Inhibition of Cytochrome P450 2C19; assay type: ADME
# Chain of Cytochrome P450 2C19 (P33261 whole entry): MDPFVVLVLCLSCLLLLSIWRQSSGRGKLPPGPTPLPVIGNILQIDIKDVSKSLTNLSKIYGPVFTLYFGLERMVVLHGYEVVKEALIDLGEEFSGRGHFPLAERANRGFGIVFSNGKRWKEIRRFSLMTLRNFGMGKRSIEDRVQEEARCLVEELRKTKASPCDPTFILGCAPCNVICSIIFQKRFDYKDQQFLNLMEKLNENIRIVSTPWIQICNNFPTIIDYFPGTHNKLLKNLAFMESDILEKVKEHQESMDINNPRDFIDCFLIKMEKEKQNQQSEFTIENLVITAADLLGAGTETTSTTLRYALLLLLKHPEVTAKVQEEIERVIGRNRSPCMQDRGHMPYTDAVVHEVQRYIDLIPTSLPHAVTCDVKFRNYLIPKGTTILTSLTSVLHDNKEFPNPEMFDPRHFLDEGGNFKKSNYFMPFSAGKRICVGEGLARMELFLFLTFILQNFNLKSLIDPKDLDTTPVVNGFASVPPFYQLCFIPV
# Caspase-1 = target: T3, Caspase-1 (Homo sapiens, UniProt P29466); test: Inhibitory activity against interleukin 1-beta converting enzyme (IL-1 beta converting enzyme)
# T3 sequence (P29466 whole entry): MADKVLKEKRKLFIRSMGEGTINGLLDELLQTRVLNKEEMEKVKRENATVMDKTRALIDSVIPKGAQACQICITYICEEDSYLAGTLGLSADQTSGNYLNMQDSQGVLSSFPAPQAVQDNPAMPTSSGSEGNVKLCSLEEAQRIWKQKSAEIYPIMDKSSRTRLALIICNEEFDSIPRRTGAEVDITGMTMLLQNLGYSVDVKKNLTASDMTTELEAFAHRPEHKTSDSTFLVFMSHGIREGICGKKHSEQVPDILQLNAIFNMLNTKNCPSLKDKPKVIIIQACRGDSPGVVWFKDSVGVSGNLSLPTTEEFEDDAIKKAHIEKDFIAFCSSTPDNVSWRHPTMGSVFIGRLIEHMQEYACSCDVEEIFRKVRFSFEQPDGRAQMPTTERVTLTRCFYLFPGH
# Canis familiaris [13] = species: Canis familiaris; test: Plasma protein binding towards dog plasma at 10 uM; assay type: ADME, Canis lupus familiaris; procedure, shortened: as §1
# Proteasome = test: Inhibitory activity against proteasome; assay type: subcellular
# T1 sequence (P08684 whole entry): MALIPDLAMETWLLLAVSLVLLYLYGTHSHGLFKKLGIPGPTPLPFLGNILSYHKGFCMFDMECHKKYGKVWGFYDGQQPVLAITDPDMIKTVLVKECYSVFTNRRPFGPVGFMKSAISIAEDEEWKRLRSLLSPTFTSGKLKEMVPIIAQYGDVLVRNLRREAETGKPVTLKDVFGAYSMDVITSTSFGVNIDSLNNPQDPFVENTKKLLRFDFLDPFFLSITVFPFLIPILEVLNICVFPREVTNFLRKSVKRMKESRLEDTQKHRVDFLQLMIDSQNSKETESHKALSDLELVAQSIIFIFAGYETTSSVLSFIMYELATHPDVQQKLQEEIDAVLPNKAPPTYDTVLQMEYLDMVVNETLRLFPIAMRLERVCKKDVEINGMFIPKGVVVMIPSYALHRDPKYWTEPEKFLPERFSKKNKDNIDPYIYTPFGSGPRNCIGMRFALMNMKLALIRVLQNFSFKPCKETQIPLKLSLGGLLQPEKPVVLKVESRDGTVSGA
# Chain of Cytochrome P450 2C9 (P11712 whole entry): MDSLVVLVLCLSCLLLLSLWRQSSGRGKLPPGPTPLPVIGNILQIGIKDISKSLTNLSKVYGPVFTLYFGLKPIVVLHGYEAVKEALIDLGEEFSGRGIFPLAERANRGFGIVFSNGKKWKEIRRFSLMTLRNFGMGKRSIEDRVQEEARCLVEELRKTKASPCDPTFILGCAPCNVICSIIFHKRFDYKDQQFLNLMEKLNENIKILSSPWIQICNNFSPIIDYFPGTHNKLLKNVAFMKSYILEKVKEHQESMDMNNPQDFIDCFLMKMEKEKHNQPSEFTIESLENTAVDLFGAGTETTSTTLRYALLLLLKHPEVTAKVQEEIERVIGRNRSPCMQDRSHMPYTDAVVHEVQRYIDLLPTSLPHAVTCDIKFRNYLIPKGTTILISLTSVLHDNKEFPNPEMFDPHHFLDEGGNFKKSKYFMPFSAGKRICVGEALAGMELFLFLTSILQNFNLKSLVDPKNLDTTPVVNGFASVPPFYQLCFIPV
# Chain of Cytochrome P450 2D6 (P10635 whole entry): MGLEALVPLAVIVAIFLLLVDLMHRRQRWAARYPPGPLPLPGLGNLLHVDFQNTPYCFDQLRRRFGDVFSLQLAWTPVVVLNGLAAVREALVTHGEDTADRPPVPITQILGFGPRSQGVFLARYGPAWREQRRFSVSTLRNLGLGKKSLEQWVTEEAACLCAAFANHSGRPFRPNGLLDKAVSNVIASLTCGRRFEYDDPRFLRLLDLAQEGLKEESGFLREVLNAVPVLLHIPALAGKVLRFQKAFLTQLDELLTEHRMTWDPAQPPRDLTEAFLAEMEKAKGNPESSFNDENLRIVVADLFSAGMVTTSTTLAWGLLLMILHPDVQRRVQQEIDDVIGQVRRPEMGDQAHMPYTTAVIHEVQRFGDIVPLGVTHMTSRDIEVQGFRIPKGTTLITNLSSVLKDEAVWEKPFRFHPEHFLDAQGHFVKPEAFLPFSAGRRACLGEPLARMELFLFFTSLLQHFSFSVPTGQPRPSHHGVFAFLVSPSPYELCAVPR
structure (smiles),measurement,setting,value
CC(C)C[C@H](C=O)NC(=O)[C@@H](NS(=O)(=O)c1ccc(F)cc1)C(C)C,IC50,Cytochrome P450 2D6,291 µM
same,IC50,Cytochrome P450 3A4 [1],531 µM
same,IC50,Cytochrome P450 2C9,492 µM
same,Binding,[2],90.5%
same,Binding,[3],91.6%
same,IC50,Coagulation factor VII,> 100 µM
same,Binding,[4],95.4%
same,IC50,Serine protease 1,> 100 µM
same,Binding,Canis familiaris [5],66.8%
same,Binding,Rattus norvegicus [6],85.4%
same,Binding,[7],95.1%
same,Binding,Mus musculus [8],89.9%
same,IC50,Coagulation factor X,> 60 µM
same,IC50,Prothrombin,> 100 µM
same,IC50,Cathepsin B,0.015 µM
same,Binding,Mus musculus [9],90.2%
same,CC50,[10],> 1000 µM
same,IC50,Chymotrypsinogen A,> 200 µM
same,Binding,Rattus norvegicus [11],89.9%
same,IC50,Cytochrome P450 3A4 [12],81 µM
same,IC50,Cytochrome P450 2C19,177 µM
same,IC50,Caspase-1,> 100 µM
same,Binding,Canis familiaris [13],75.8%
same,IC50,Proteasome,> 200 µM
CC(C)C[C@H](C=O)NC(=O)[C@@H](NS(=O)(=O)c1ccc2ccccc2c1)C(C)C,CC50,[10]; read-out: LD50 (the source's name),9.8 µM
